Experimental data gathered from unrelated publications.
Protocols differ between the studies behind these lines.
Target: Cyclin-dependent kinase 15 (CDK15, Homo sapiens, UniProt Q96Q40)

`Cc1cnc(Nc2ccc(C(=O)N3CCC(N4CCCC4)CC3)cc2)nc1-c1cc2ccccc2s1` has a remaining binding of 99% (binding; competition with immobilised ligand; 1 µM).
With `COc1cnc(Nc2cccc(S(N)(=O)=O)c2)nc1N1CCN(c2ccccc2)CC1` the remaining binding was 93% (binding; competition with immobilised ligand; 1 µM).
For `O=C(c1ccc(Nc2nccc(-c3cc4ccccc4s3)n2)cc1)N1CCC(N2CCCC2)CC1`, the remaining binding was 100% (binding; competition with immobilised ligand; 1 µM).
`O=C(NCC1CCOCC1)c1n[nH]cc1NC(=O)c1c(F)cccc1F` gave a remaining binding of 82% (binding; competition with immobilised ligand; 1 µM).
The remaining binding of `CN(C)c1ncc(F)c(-c2cnn3ncccc23)n1` is reported as 100% (binding; 1 µM).
`Cc1nc(N2CC[C@@H](O)C2)ncc1-c1cc(C(F)(F)F)cc2[nH]ncc12` gave a remaining binding of 81% (binding; competition with immobilised ligand; 1 µM).
`O=C(NCCCN1CCOCC1)c1ccc(Nc2nccc(-c3cc4ccccc4s3)n2)cc1` has a remaining binding of 87% (binding; competition with immobilised ligand; 1 µM).
`Cn1nc(C(=O)NCc2ccc(C(=O)O)cc2)cc1-c1ccc2[nH]ccc2c1` gave a remaining binding of 95% (cell-free assay; competition with immobilised ligand; 0.1 µM).
With `C[C@H]1CCN(c2nccc(-c3cnn4ncccc34)n2)C1` the remaining binding was 56% (binding; 1 µM).
`O=C(O)c1cc(-c2ccc(C3CCNCC3)cc2)c2ccc(-c3ccc(C(F)(F)F)cc3)cc2c1` has a remaining binding of 96% (cell-free assay; competition with immobilised ligand; 1 µM).
`CNC(=O)[C@@H]1CC[C@@H](n2c(-c3ccc4cnccc4c3)nc3ccc(C(=O)NCc4cccc(C(N)=O)c4)cc32)C1` gave a remaining binding of 100% (binding; competition with immobilised ligand; 1 µM).
With `CCc1ccccc1C(=O)Nc1n[nH]c2c(C)c(F)c(C3C(C#N)=C(C)N(C)C(C)=C3C#N)cc12` the remaining binding was 95% (cell-free assay; competition with immobilised ligand; 1 µM).
`N[C@@H]1CCN(c2nccc(-c3cnn4ncccc34)n2)C1` gave a remaining binding of 100% (binding; 1 µM).
`COc1ncc2cc3ccccc3nc2c1C#N` gave a remaining binding of 99% (cell-free assay; competition with immobilised ligand; 5 µM).
`CS(=O)(=O)c1cc(C2(NC(=O)c3cncc4c3cnn4-c3ccc(F)cc3)CC2)ccn1` has a remaining binding of 100% (cell-free assay; competition with immobilised ligand; 1 µM).
`CN(c1nccc(-c2cnn3ncccc23)n1)C1CC1` gave a remaining binding of 100% (binding; 1 µM).
For `O=S(=O)(NC1CCC(c2cc(F)ccc2F)(S(=O)(=O)c2ccc(Cl)cc2)CC1)C(F)(F)F` (stereo not shown), the remaining binding was 100% (cell-free assay; competition with immobilised ligand; 1 µM).
With `Cc1cnn2ncc(-c3ccnc(N(C)C)n3)c2c1` the remaining binding was 100% (binding; 1 µM).
For `C=CC(=O)N1CCC(C(=O)NCC(=O)N2CCN(c3nc(-c4cnc(N)nc4C(F)F)nc(N4CCOCC4)n3)CC2)CC1`, the remaining binding was 100% (binding; competition with immobilised ligand; 1 µM).
With `CN(C)c1nccc(-c2cnc3ncccn23)n1` the remaining binding was 83% (binding; 1 µM).
`C[C@@H](c1ccc(-n2cnc3c(N)ncnc32)cc1)N1CCc2nn(C)c(Cc3ccccc3)c2C1=O` has a remaining binding of 86% (binding; competition with immobilised ligand; 0.1 µM).
The remaining binding of `CCS(=O)(=O)c1cc2cc(C[C@@](O)(CC(C)(C)c3ccc(F)cc3C(N)=O)C(F)(F)F)[nH]c2cn1` is reported as 59% (cell-free assay; competition with immobilised ligand; 1 µM).
